# Screening data: PubChem, The Scripps Research Institute Molecular Screening Center
# In the library only some 1.8% were active in any assay of this set; here they are far more common.
# M4 PAM – potentiates acetylcholine response at human M4 receptor. P08173. activation, % at 3 µM. CHO-K1 hM4/Gqi5, Fluo-8 calcium fluorescence, ACh EC20; 0% = ACh EC20, 100% = maximal ACh. 0.4% of 360,000 active;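 active = activation above its plate's cutoff, the mean activation of sample wells plus 3 SD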
# CHRM5 PAM – positive allosteric modulators of human muscarinic M5 receptor; CHO-K1 hM5, Fluo-8 calcium, ACh EC20 PAM; 0% = ACh EC20, 100% = ACh EC100; 0.3% of 360,000 active; activation, % at 3 µM; P08912;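 active = activation above the run cutoff, the mean activation of all test compounds plus 3 SD, cut at about 18% in these data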
# Target sequence (P08912 whole entry, looked up): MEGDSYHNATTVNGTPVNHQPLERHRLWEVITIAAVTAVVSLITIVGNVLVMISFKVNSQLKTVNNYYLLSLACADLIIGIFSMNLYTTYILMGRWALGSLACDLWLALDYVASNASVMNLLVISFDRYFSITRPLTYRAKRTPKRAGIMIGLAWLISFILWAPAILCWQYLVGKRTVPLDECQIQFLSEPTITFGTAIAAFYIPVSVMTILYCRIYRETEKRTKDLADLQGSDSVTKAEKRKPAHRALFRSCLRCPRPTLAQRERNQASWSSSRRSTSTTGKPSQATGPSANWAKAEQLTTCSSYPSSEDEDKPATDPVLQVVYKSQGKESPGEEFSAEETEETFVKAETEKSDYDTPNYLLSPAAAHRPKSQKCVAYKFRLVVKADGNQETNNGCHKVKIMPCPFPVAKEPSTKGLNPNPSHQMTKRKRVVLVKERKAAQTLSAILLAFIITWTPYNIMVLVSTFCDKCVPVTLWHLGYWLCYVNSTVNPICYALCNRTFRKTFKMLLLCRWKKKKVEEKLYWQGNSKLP
#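 System – CHO-K1 hM5 cells · Compound – 3 µM, single dose · Incubation – compound preincubation 140 s before EC20 acetylcholine addition · Technique – Fluo-8 calcium fluorescence · Measure – Max/basal fluorescence ratio as % of EC20–EC100 ACh window · Benchmarks – low control EC20 acetylcholine (0%), high control EC100 acetylcholine (100%) · Replication – singlicate, one well per test compound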
# M5 antag – antagonists of human muscarinic M5 receptor (CHRM5); P08912; CHO-hM5 cells, Fluo-8 calcium fluorescence, ACh EC80; inhibition, % at 3 µM; 0.59% of 360,000 active; AID 624040;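 active = inhibition above a per-plate cutoff, the mean of that plate's test compounds plus 3 SD, cut at about 27% in these data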;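 also: 0% = acetylcholine EC80 with DMSO and 100% = DMSO without agonist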
# CHRM4 agonist – CHRM4 agonism in calcium assay; P08173; CHO-K1 hM4/Gqi5, Fluo-8 calcium fluorescence; vehicle 0%, full acetylcholine response 100%; activation, % at 3 µM; 0.14% of 360,000 active;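 active = activation above the run mean over all test wells plus 3 SD, cut at about 32% in these data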;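 also: peak over basal fluorescence ratio per well then scaled between controls; 0% = DMSO wells and 100% = acetylcholine at EC100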
# CHRM4 antagonist – antagonists of human muscarinic M4 receptor (CHRM4); CHO-hM4 cells, ACh EC80, Fluo-8 calcium fluorescence; P08173; inhibition, % at 3 µM; 0.73% of 360,000 active;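 active = inhibition above its plate's cutoff, the mean inhibition of sample wells plus 3 SD, cut at about 27% in these data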;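 also: 0% = acetylcholine EC80 with DMSO and 100% = DMSO without agonist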
# M5 ag – CHRM5 agonism in calcium assay. CHO-K1 hM5 cells, Fluo-8 calcium fluorescence; 0% DMSO wells, 100% maximal acetylcholine response. 0.19% of 360,000 active. P08912. activation, % at 3 µM;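 active = activation above the run's mean over test compounds plus 3 SD, cut at about 23% in these data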;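 also: signal is peak over basal fluorescence ratio across the kinetic read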
# Starred values were filed as active, the others as inactive; ! = repeats disagree.
SMILES,M4 PAM,CHRM5 PAM,M5 antag,CHRM4 agonist,CHRM4 antagonist,M5 ag
O=C(Cc1ccccc1)N/N=C/c1cc(Br)c(Br)o1,28.4*,-7.1,5.0,-0.9,-9.0,0.8
O=C(NCC(c1ccco1)N1CCCCC1)c1ccc(S(=O)(=O)Nc2ccccc2)cc1 (stereo not given),-3.8,1.9,-2.5,3.3,1.8,-3.6
C=C1CC(Cn2cc(Br)c(=O)[nH]c2=O)(c2ccc(-c3ccccc3)cc2)OC1=O (stereo not given),-7.2,-21.5,3.6,5.9,46.2*,-2.8
CCCC(=O)N1CCN(c2nc3ccc(CC)cc3s2)CC1,14.8,1.2,-7.1,5.3,-0.3,-1.0
O=C1/C(=C\c2ccccc2)CN(C(=O)CCN2CCCCC2)C/C1=C/c1ccccc1,-9.7,-3.0,7.5,4.4,19.6,-10.2
O=C(O)/C=C/C(=O)N1CCN(C(c2ccccc2)c2ccccc2)CC1,-36.5,-33.0,26.9*,0.7,29.5*,-17.2
CC(=O)c1c(C)[nH]c(C(=O)OCc2ccccc2)c1C,-6.7,-10.1,4.5,6.2,-6.2,1.4
COc1cccc(CNC(=O)CCCc2cn(C)c3ccccc23)c1,-9.4,-7.2,5.7,8.6,2.7,-0.8
O=C(O)CCC(=O)NNc1ncnc2ccccc12,-3.7,-10.1,4.4,0.7,4.3,-1.9
N#CC(C#N)=C1C=CC=CN1/C(=C\c1ccco1)C(=O)c1ccc(-c2ccccc2)cc1,-8.8,-3.4,8.7,3.5,27.0*,-4.1
C[C@@H](CN1CCC[C@H]1CN1C(N)=NC[C@@H]1Cc1ccccc1)N1C[C@@H](Cc2ccccc2)N(CCc2ccc(Cl)c(Cl)c2)C1=N,-16.2,-39.3,38.8*,1.0,18.3,-11.6
Cn1c(=O)c(NCCc2ccccc2)c2c3c(cccc31)C(=O)c1ccccc1-2,-23.5,-26.3,74.3*,150.8*,75.8*,92.9*
O=C(C1CC1)n1cc(C(=S)N2CCOCC2)c2ccccc21,20.8*,13.4,-7.9,3.5,1.0,-3.7
CCN1/C(=C/c2ccc3ccccc3[n+]2CCCS(=O)(=O)[O-])C=Cc2cc(C)ccc21,-1.0,-5.9,14.4,0.4,3.3,-2.2
CCN1CCC(CN2CCNC2=S)CC1,-0.2,3.5,-6.2,-0.2,-0.8,-1.5
COc1ccc(CN2CC[C@@H]3CN(C(C)=O)[C@H](c4ccccc4Br)C[C@@H]32)cc1,-1.6,1.2,-7.2,0.6,-25.0,-5.7
CCN(CC)c1ccc(/C=C2/SC(=O)N(C(C)C)C2=O)o1,-4.2,1.9,10.9,3.3,41.0*,2.2
Cc1cc(SCC(=O)N2CCCC2=O)nc2c(C)cccc12,4.2,4.0,-2.4,2.8,-21.1,-6.7
COCCNC(=O)[C@@H]1CCCN1C(=O)C1CCN(S(=O)(=O)c2ccc(C)cc2)CC1,-4.2,-2.3,5.9,0.1,-4.5,-2.4
COc1ccc(NC(=O)C2CCCN(S(C)(=O)=O)C2)c(OC)c1 (stereo not given),0.6,18.9*,-11.4,1.4,-17.8,8.8
COc1ccc(NC(=S)NC(NC(=O)c2cccc(C)c2)C(Cl)(Cl)Cl)c([N+](=O)[O-])c1 (stereo not given),0.8,-7.3,-1.9,3.4,-2.7,0.7
CC(=O)c1c(C)[nH]c(C(=O)Nc2cccc(C(F)(F)F)c2)c1C,-13.6,-12.6,28.8*,20.4,9.6,7.4
O=C(NCc1ccncc1)C(=O)N/N=C/c1ccc(OCc2ccccc2)cc1,1.5,6.2,-7.3,1.5,-10.1,-3.4
O=C(NCCNC(=O)c1ccccc1)c1ccccc1,12.0,-7.2,3.2,1.1,-6.6,-0.3
O=S(=O)(Nc1nc2ccccc2[nH]1)c1ccc(Cl)cc1,-28.9,-17.4,49.6*,4.7,67.5*,-7.2
SMILES,M4 PAM,CHRM5 PAM,M5 antag,CHRM4 agonist,CHRM4 antagonist,M5 ag
COc1cc(/C=C/C(=O)OCC(=O)N2CCN(S(=O)(=O)c3ccc(C)cc3C)CC2)cc(Cl)c1OC,0.5,2.5,3.2,4.2,-7.8,5.6
CN(C)S(=O)(=O)c1ccc(C(=O)OCC(=O)Nc2cccnc2Cl)cc1,6.5,2.4,12.6,3.0,-9.4,5.2
CCOC(=O)/C(=C/c1ccc(OC(=O)c2ccccc2)cc1)C(C)=O,21.2*,6.0,-5.2,1.4,-1.4,-1.4
Cc1ccccc1Cc1c(C)nc2nc(SCC(=O)NCCCN3CCCC3)nn2c1C,-20.8,-11.6,23.9,0.9,23.5,-7.7
O=C(COC(=O)c1ccc(O)cc1)Nc1ccccc1-c1ccccc1,-12.8,-19.0,35.2*,13.3,20.6,2.2
CC(=CC(=O)c1ccccc1)c1ccccc1,13.5,-10.7,15.9,-0.9,-8.9,0.3
Cc1ccc(NS(=O)(=O)c2cc(OCC(N)=O)c(C)cc2Cl)cc1C,13.3,15.4,-5.0,4.4,14.6,34.1*
c1ccc(COc2ccc(OCCCN3CCCC3)cc2)cc1,-24.6,-17.0,8.6,4.0,8.8,-5.5
CCOc1ccccc1N(CC(=O)NCCSc1ccccn1)S(=O)(=O)c1ccccc1,13.2,9.8,26.4,32.5*,10.6,0.6
O=C(Nc1ccccc1)C(=O)Nc1ccc2c(c1)N(C(=O)C1CC1)CCC2,17.4*,0.5,-4.5,6.8,-12.3,1.7
CCOc1cc(/C=C2\CCCc3c2nc2ccccc2c3C(=O)O)ccc1OC,-9.6,-7.6,6.0,43.6*,4.1,15.7
Cc1ccc(NC(=O)C2(C)CCN2C(=O)Cc2ccccc2)cc1C (stereo not given),-1.8,-4.7,5.4,0.6,-6.3,-0.9
Cc1ccc(C)c(Nc2nn3c(=O)c4ccc(C(=O)NCc5cccnc5)cc4nc3s2)c1,-5.8,-3.8,6.6,-0.5,31.0*,-2.1
CCCCNC(=O)CC(C(=O)N1CCc2ccccc21)n1ccnc1 (stereo not given),33.8*,-1.8,-10.2,0.4,28.1*,6.4
c1ccc(-n2c3ccccc3c3ccccc32)cc1,-0.8,18.6*,-8.4,-0.4,-6.8,7.2
N#C/C(=N\Nc1ccc([N+](=O)[O-])cc1)C(N)=S,-23.1,-19.9,29.7*,10.4,-2.2,7.1
C=CCNc1nc(C(=O)OCC(=O)NCc2cccc(Cl)c2)cs1,-1.9,4.5,9.5,4.9,16.3,-2.2
CCOC(=O)c1ccccc1Cc1nc2ccccc2c(=O)[nH]1,-6.4,-21.0,43.7*,0.7,-1.6,-10.4
Nc1ccc2nc(SCC(=O)Nc3ccc(N4CCOCC4)c(Cl)c3)sc2c1,-11.3,-20.9,27.4*,13.7,6.1,4.8
